Columns and labels:
[1] = Clearance in Balb/c mouse at 2.5 mg/kg, iv by LC-MS/MS analysis; assay type: ADME, organism-based; conditions: in vivo
Summary of the method: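 Female BALB/c mice (20–25 g), five per route. Oral dose 25 mg/kg in 0.5% carboxymethyl cellulose; i.v. dose 2.5 mg/kg in 10% DMSO/physiological saline. Blood sampled 5 min–72 h after p.o. and 2 min–48 h after i.v. Analyte quantified by LC/MS/MS (ESI positive, C18, isocratic methanol/water). Parameters from non-compartmental analysis.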

[2] = Toxicity in female Sprague-Dawley rat assessed as effect on food consumption at 50 to 450 mg/kg/day, po administered for 4 weeks followed by 2 week recovery period measured at 1 week interval; assay type: organism-based; conditions: in vivo, 672 h, dose 50-450 mg/kg/day
Summary of the method: (§1)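 SD rats, 6-7 weeks old (96 in total), split into vehicle, 50, 150 and 450 mg/kg/day groups of 12 females and 12 males each, given oral doses once daily for 4 weeks, then 2 weeks of recovery. Mortality, body weight, food intake, eyes, urine and neuropsychic signs were observed. Organ and bone marrow histopathology was done on 8 rats per sex per group after the last dose and on the remaining 4 per sex after 14 days of recovery.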

[3] = Toxicity in male Sprague-Dawley rat assessed as change in hematocrit level at 450 mg/kg/day, po administered for 4 weeks followed by 2 week recovery period (Rvb =45.2 +/- 1.7 %); assay type: organism-based; conditions: in vivo, 672 h
[4] = molecular target: Cytochrome P450 2D6 (Homo sapiens, UniProt P10635); test: Inhibition of CYP2D6 in human liver microsomes after 20 mins by LC-MS/MS analysis; assay type: ADME
Summary of the method: (§2)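 Human liver microsomes (0.2 mg/mL) in phosphate buffer, 20 min incubation with compound at 0.1-50 μM alongside isoform-specific substrates and a positive control. Substrate remaining monitored by LC-MS/MS at each concentration; IC50 derived.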

[5] = Toxicity in female Sprague-Dawley rat assessed as change in neutrophil level at 150 mg/kg/day, po administered for 4 weeks followed by 2 week recovery period (Rvb =18.5 +/- 5.3 %); assay type: organism-based; conditions: in vivo, 672 h
[6] = Toxicity in male Sprague-Dawley rat assessed as ophthalmic changes at 50 to 450 mg/kg/day, po administered for 4 weeks followed by 2 week recovery period measured within 7 days of post recover period; assay type: organism-based; conditions: in vivo, 672 h, dose 50-450 mg/kg/day
[7] = Toxicity in male Sprague-Dawley rat assessed as abnormalities in urine at 50 to 450 mg/kg/day, po administered for 4 weeks followed by 2 week recovery period measured within last 7 days of recover period; assay type: organism-based; conditions: in vivo, 672 h, dose 50-450 mg/kg/day; summary of the method: as §1
[8] = test system: Mycobacterium tuberculosis; test: Antitubercular activity against Mycobacterium tuberculosis H37Rv infected in Balb/c mouse assessed as lung bacterial burden by measuring colony forming unit at 100 mg/kg/day, po administered via gavage 5 times per week for 3 weeks starting from 10 days post-infection and measured 24 hrs post last dose (reference value: 7.102 +/- 0.152 log10CFU); assay type: functional; conditions: time 22 day
Summary of the method: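 Female SPF BALB/c mice, 6 per group, aerosol-infected with M. tuberculosis H37Rv to deposit 50-100 bacilli per lung. Compound suspended in 0.5% CMC, given by oral gavage from day 10 post-infection, 5 times per week for 3 weeks; controls got 0.5% CMC. Lungs harvested the day after the last dose, homogenised, diluted in HBSS, plated on 7H11 agar in duplicate, incubated 3 weeks at 37 °C. Result expressed as mean log10 CFU; t-test versus control.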

[9] = Toxicity in male Sprague-Dawley rat assessed as change in neutrophil level at 150 mg/kg/day, po administered for 4 weeks followed by 2 week recovery period (Rvb =15.9 +/- 3.4 %); assay type: organism-based; conditions: in vivo, 672 h
[10] = Toxicity in male Sprague-Dawley rat assessed as effect on food consumption at 50 to 450 mg/kg/day, po administered for 4 weeks measured at 1 week interval; assay type: organism-based; conditions: in vivo, 672 h, dose 50-450 mg/kg/day
[11] = Toxicity in female Sprague-Dawley rat assessed as change in reticulocyte level at 150 mg/kg/day, po administered for 4 weeks followed by 2 week recovery period (Rvb =2.85 +/- 0.53 %); assay type: organism-based; conditions: in vivo, 672 h
[12] = Oral bioavailability in Balb/c mouse at 25 mg/kg by LC-MS/MS analysis; assay type: ADME, organism-based; conditions: in vivo
Summary of the method: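 Female BALB/c mice, 20-25 g, five per route. Dosed 25 mg/kg p.o. in 0.5% carboxymethyl cellulose or 2.5 mg/kg i.v. in 10% DMSO/saline. Blood sampled 5 min-72 h (p.o.) or 2 min-48 h (i.v.), quantified by LC/MS/MS with ESI+. Parameters by non-compartmental analysis; F = (AUCpo×dose_iv)/(AUCiv×dose_po)×100%.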

[13] = Toxicity in male Sprague-Dawley rat assessed as change in red blood cell count at 150 mg/kg/day, po administered for 4 weeks followed by 2 week recovery period (Rvb =7.86 +/- 0.32 10^12/L); assay type: organism-based; conditions: in vivo, 672 h
[14] = Toxicity in female Sprague-Dawley rat assessed as change in platelet count at 450 mg/kg/day, po administered for 4 weeks followed by 2 week recovery period (Rvb =1051 +/- 122 10^9/L); assay type: organism-based; conditions: in vivo, 672 h
[15] = Toxicity in female Sprague-Dawley rat assessed as mortality at 50 to 450 mg/kg/day, po administered for 4 weeks followed by 2 week recovery period; assay type: organism-based; conditions: in vivo, 672 h, dose 50-450 mg/kg/day; summary of the method: as §1
[16] = Toxicity in female Sprague-Dawley rat assessed as change in lymphocyte level at 50 mg/kg/day, po administered for 4 weeks followed by 2 week recovery period (Rvb =76.9 +/- 4.6 %); assay type: organism-based; conditions: in vivo, 672 h
[17] = Toxicity in male Sprague-Dawley rat assessed as change in mean corpuscular volume at 450 mg/kg/day, po administered for 4 weeks followed by 2 week recovery period (Rvb =57.5 +/- 2.0 fL); assay type: organism-based; conditions: in vivo, 672 h
[18] = Toxicity in female Sprague-Dawley rat assessed as histopathological changes at 50 to 450 mg/kg/day, po administered for 4 weeks measured post last dose; assay type: organism-based; conditions: in vivo, 672 h, dose 50-450 mg/kg/day; summary of the method: as §1
[19] = Toxicity in male Sprague-Dawley rat assessed as change in mean corpuscular hemoglobin at 450 mg/kg/day, po administered for 4 weeks followed by 2 week recovery period (Rvb =18.3 +/- 0.4 pg); assay type: organism-based; conditions: in vivo, 672 h
[20] = Toxicity in male Sprague-Dawley rat assessed as changes in neuropsychic symptoms at 50 to 450 mg/kg/day, po administered for 4 weeks measured during last 24 hrs of treatment period; assay type: organism-based; conditions: in vivo, 672 h, dose 50-450 mg/kg/day
[21] = Half life in cynomolgus monkey hepatocytes at 2 uM by LC-MS/MS analysis; assay type: ADME, cell-based, Macaca fascicularis, Hepatocyte
Summary of the method: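 Hepatocytes (male CD-1 mouse, male SD rat, male beagle dog, male cynomolgus monkey, pooled human), final 1 μM compound and 1 million cells/mL, made by mixing 2 μM compound with 2 million cells/mL. Incubated at 37 °C in a CO2 incubator; sampled at 0, 15, 30, 60, 90 and 120 min. Quenched with methanol/ACN containing 0.1% formic acid. Parent remaining measured by LC-MS/MS.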

[22] = Toxicity in female Sprague-Dawley rat assessed as change in mean corpuscular hemoglobin at 50 mg/kg/day, po administered for 4 weeks followed by 2 week recovery period (Rvb =18.5 +/- 0.6 pg); assay type: organism-based; conditions: in vivo, 672 h
[23] = molecular target: Cytochrome P450 3A4 (Homo sapiens, UniProt P08684); test: Inhibition of CYP3A4 in human liver microsomes after 20 mins by LC-MS/MS analysis; assay type: ADME; summary of the method: as §2
[24] = Toxicity in female Sprague-Dawley rat assessed as change in lymphocyte level at 450 mg/kg/day, po administered for 4 weeks followed by 2 week recovery period (Rvb =76.9 +/- 4.6 %); assay type: organism-based; conditions: in vivo, 672 h

Cytochrome P450 3A4, sequence (P08684 whole entry): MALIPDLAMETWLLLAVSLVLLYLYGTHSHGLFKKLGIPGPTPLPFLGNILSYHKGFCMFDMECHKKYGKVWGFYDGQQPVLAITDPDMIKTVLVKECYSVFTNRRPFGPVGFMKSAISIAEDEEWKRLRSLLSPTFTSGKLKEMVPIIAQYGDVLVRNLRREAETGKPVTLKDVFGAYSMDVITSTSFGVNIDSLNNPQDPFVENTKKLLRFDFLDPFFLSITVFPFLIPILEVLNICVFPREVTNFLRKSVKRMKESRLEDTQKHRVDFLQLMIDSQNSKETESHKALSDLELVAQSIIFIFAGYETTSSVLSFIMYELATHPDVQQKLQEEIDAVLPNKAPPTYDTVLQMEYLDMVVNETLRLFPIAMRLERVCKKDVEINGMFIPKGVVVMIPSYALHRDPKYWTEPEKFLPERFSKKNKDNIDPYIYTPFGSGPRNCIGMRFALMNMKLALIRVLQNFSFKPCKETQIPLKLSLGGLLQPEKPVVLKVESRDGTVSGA
Cytochrome P450 2D6, sequence (P10635 whole entry, canonical isoform): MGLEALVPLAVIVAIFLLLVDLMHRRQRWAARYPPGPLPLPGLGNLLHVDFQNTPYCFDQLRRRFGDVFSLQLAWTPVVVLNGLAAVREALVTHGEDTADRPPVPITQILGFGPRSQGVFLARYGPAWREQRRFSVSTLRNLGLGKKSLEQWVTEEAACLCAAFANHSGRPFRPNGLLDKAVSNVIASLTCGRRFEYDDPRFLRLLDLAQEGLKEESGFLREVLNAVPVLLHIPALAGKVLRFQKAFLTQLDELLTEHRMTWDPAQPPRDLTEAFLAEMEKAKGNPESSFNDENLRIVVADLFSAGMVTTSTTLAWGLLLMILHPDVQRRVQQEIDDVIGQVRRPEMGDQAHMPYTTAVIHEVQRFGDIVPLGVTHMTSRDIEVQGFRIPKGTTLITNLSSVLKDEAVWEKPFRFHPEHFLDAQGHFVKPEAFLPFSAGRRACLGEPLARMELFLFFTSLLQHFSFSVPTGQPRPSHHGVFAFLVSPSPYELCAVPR

CC(=O)NC[C@@H]1OC(=O)N2c3cc(F)c(N4CCSCC4)cc3OC[C@@H]12
clearance [1]: 36.5 mL/min/kg
Activity [2]: Non-Toxic
Activity [3]: 43.8%
IC50 [4]: > 50 µM
Activity [5]: 12.2%
Activity [6]: Non-Toxic
Activity [7]: Non-Toxic
Activity [8]: 1.954 log10CFU
Activity [9]: 17%
Activity [10]: Non-Toxic
Activity [11]: 2.89%
bioavailability [12]: 55.9%
Activity [13]: 7.62 10^12/L
Activity [14]: 735 10^9/L
Activity [15]: Non-Toxic
Activity [16]: 80.7%
Activity [17]: 58.7 fL
Activity [18]: Non-Toxic
Activity [19]: 18.7 pg
Activity [20]: Non-Toxic
half-life at 2 µM [21]: 5.25 h
Activity [22]: 18.5 pg
IC50 [23]: > 50 µM
Activity [24]: 83.7%
